Assays:
[1] = test system: MCF7; assay: Cytotoxicity against human MCF7 cells incubated for 72 hrs by Sulphorhodamine assay; type: functional, cell-based; details: MCF7, 72 h
[2] = test system: MDA-MB-231; assay: Cytotoxicity against human MDA-MB-231 cells incubated for 72 hrs by Sulphorhodamine assay; type: functional, cell-based; details: MDA-MB-231, 72 h
[3] = Antiinflammatory activity in mouse peritoneal macrophage assessed as inhibition of LPS-induced TNFalpha production at 1 ug/ml relative to control; type: functional; set-up: scale not given: the % may be the effect or the level left; details: dose 1 µg/ml
[4] = Antiinflammatory activity in mouse peritoneal macrophage assessed as inhibition of LPS-induced TNFalpha production at 10 ug/ml relative to control; type: functional; set-up: scale not given: the % may be the effect or the level left; details: dose 10 µg/ml
[5] = Toxicity in Swiss albino mouse assessed as change in body weight at 5 mg/kg, po administered for 7 days (reference value: 29.35 +/- 0.57 g); type: organism-based; details: in vivo, 168 h, time 7 day
[6] = Toxicity in Swiss albino mouse assessed as haemoglobin level at 5 mg/kg, po administered for 7 days (reference value: 15.66 +/- 0.80 g/dl); type: organism-based; details: in vivo, 168 h, time 7 day
[7] = Toxicity in Swiss albino mouse assessed as RBC level at 1000 mg/kg, po administered for 7 days (reference value: 7.13 +/- 0.40 million/mm3); type: organism-based, Erythrocyte; details: in vivo, 168 h, time 7 day
Outline: (§1)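 Single acute oral dose (5, 50, 300 or 1000 mg/kg) given to Swiss albino mice, n = 6, with 7-day observation. At the end, haematological and serum biochemical parameters were measured. Compared with untreated controls; mean ± SE, ANOVA, p < 0.05.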

[8] = Toxicity in Swiss albino mouse assessed as WBC level at 50 mg/kg, po administered for 7 days (reference value: 5.29 +/- 0.51 10^3/mm3); type: organism-based; details: in vivo, 168 h, time 7 day
[9] = Hepatotoxicity in Swiss albino mouse assessed as alkaline phosphatase level at 1000 mg/kg, po administered for 7 days (reference value: 260.10 +/- 26.76 U/L); type: toxicity, organism-based; details: in vivo, 168 h, time 7 day; outline: as §1
[10] = Hepatotoxicity in Swiss albino mouse assessed as serum protein level at 300 mg/kg, po administered for 7 days (reference value: 5.73 +/- 0.21 mg/ml); type: toxicity, organism-based; details: in vivo, 168 h, time 7 day; outline: as §1

COc1cc(C2/C(=C/c3ccc(/C=C/C(=O)NO)cc3)C(=O)c3cc(OC)c(OC)c(OC)c32)cc(OC)c1OC (stereo not given)
IC50 [1]: > 100000 nM
IC50 [2]: 360 nM
Activity [3]: 17.28%
Activity [4]: 29.22%
Activity [5]: 28.17 g
Activity [6]: 17.63 g/dL
Activity [7]: 8.53 million/mm3
Activity [8]: 4.34 10^3/mm3
Activity [9]: 277.51 U/L
Activity [10]: 5.45 mg/mL

Source: ChEMBL document CHEMBL5257120 (Bioorg Med Chem, 2023)
